Results of several laboratories.
Each line is one published result; the experiments were not run side by side.

Structure (SMILES)	target or system	assay	test system	conditions	quantity	result
CC(C)[C@]12O[C@H]1[C@@H]1O[C@]13[C@]1(O[C@H]1C[C@H]1C4=C(CC[C@@]13C)C(=O)OC4)[C@@H]2O			SCID mouse, plasma	intravenous, 0.6 mg/kg	MRT	28.8 min
COc1ccc(NC(=O)N2CCCCN3[C@H](CN(C)C)[C@H](c4ccc(C#Cc5ccccc5)cc4)[C@@H]3C2)cc1	HepG2	cell growth or viability, ATP luminescence		72 h	CC50	6.08 µM
CC(C)CC(=O)OC[C@H]1O[C@@](C#N)(c2ccc3c(N)ncnn23)[C@H](O)[C@@H]1O		metabolic stability	human, plasma	5 µM	half-life	7.93 min
CCOC(=O)c1c(NC(=O)CNC(C)C)sc2c1CCCCC2			male mouse, plasma	intraperitoneal, 100 mg/kg, single dose	MRT(0-inf)	247 min
Cc1[nH]c(C)c(S(=O)(=O)Nc2ccc(S(F)(F)(F)(F)F)c(Cl)c2)c1C(=O)N1CCC(F)(F)C1		metabolic stability	human, liver microsomes		half-life	13 min
CC[C@H](C)[C@H](NC(=O)[C@H](Cc1ccccc1)NC(=O)[C@H](CCC(=O)O)NC(=O)[C@H](CCCCN)NC(=O)[C@H](C)NC(=O)[C@H](C)NC(=O)[C@H](CCC(N)=O)NC(=O)CNC(=O)[C@H](CCC(=O)O)NC(=O)[C@H](CC(C)C)NC(=O)[C@H](Cc1ccc(O)cc1)NC(=O)[C@H](CO)NC(=O)[C@H](CO)NC(=O)[C@@H](NC(=O)[C@H](CC(=O)O)NC(=O)[C@H](CO)NC(=O)[C@@H](NC(=O)[C@H](Cc1ccccc1)NC(=O)[C@@H](NC(=O)CNC(=O)[C@H](CCC(=O)O)NC(=O)[C@H](C)NC(=O)N(N)Cc1c[nH]cn1)[C@@H](C)O)[C@@H](C)O)C(C)C)C(=O)N[C@@H](C)C(=O)N[C@@H](Cc1c[nH]c2ccccc12)C(=O)N[C@@H](CC(C)C)C(=O)N[C@H](C(=O)N[C@@H](CCCNC(=N)N)C(=O)NCC(=O)N[C@@H](CCCNC(=N)N)C(=O)NCC(=O)O)C(C)C			male CD-1 mouse, plasma	intravenous, 1 mg/kg, single dose	MRT	8.4 min
N#C[C@@]1(n2ccc(N)nc2=O)O[C@H](CO)[C@@H](O)[C@H]1O	Huh-7	cell growth or viability			CC50	99.5 µM
CC(C)=CCC[C@](C)(O[C@@H]1O[C@H](CO)[C@@H](O)[C@H](O)[C@H]1O)[C@H]1CC[C@]2(C)[C@@H]1[C@H](O)C[C@@H]1[C@@]3(C)CC[C@H](O)C(C)(C)[C@@H]3CC[C@]12C			mouse, plasma	intravenous, 2 mg/kg	MRT	510 min
CC(C)(C)[C@H](NC(=O)C(F)(F)F)C(=O)N1C[C@H]2[C@@H]([C@H]1C(=O)N[C@H](C#N)C[C@@H]1CCNC1=O)C2(C)C	Huh-7	cell growth or viability			CC50	> 100 µM
c1ccc2c(c1)[I+]c1ccccc1-2	HepG2	cell growth or viability, ATP luminescence		72 h	CC50	1.28 µM
CC(=O)c1c(C)c2cnc(Nc3ccc(C4CCN(CCS(C)(=O)=O)CC4)cn3)nc2n(C2CCCC2)c1=O		metabolic stability	human, liver microsomes		half-life	28.6 min
